Experimental findings from ChEMBL document CHEMBL1138187, “2-(2-Thienyl)-5,6-dihydroxy-4-carboxypyrimidines as inhibitors of the hepatitis C virus NS5B polymerase: discovery, SAR, modeling, and mutagenesis” (J Med Chem, 2006) are described below.

Series [1] deals with T1, RNA-directed RNA polymerase (Hepacivirus hominis, UniProt O39930). As to the kind of experiment: Inhibitory activity against HCV 1b BK NS5B deltaC55 RNA polymerase. The arrangement: species or system Hepatitis C virus subtype 1b. In short, it runs like this: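 Purified HCV 1b-BK NS5B∆C55 (residues 1-536) expressed in E. coli BL21(DE3). Polymerase activity read on a homopolymeric template RNA at pH 7.4. IC50 is the average of at least three independent determinations; standard deviations within 30% of the average.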
T1 sequence (O39930 whole entry, the tested form may be a part): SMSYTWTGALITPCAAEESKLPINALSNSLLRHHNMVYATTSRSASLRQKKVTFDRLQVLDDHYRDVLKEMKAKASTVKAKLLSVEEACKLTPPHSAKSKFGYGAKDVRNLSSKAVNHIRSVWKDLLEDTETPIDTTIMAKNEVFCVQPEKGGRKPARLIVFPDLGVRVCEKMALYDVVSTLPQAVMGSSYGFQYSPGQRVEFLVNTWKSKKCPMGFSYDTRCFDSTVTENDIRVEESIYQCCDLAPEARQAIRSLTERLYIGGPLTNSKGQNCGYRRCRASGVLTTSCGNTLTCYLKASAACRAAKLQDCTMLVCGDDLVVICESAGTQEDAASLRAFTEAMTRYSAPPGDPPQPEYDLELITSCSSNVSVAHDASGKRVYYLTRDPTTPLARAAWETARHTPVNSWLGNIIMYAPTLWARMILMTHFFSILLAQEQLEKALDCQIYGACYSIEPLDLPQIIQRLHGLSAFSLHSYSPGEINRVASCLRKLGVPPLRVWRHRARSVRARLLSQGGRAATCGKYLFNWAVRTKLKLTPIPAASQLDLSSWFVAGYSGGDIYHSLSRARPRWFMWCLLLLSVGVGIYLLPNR

The next series addresses Hepatitis C virus. The series is described as follows: Inhibition of subgenomic HCV RNA replication in Huh-7 cells (replicon assay).
For series [2], the target named is T1, RNA-directed RNA polymerase. As to the kind of experiment: Inhibitory activity against HCV 1b BK NS5B deltaC55 RNA polymerase involving manganese chelation. Details: species or system Hepatitis C virus subtype 1b. In outline:
(§1)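 HCV 1b-BK NS5B∆C55 (residues 1-536) from E. coli BL21(DE3), assayed on a homopolymeric template RNA with either Mg or Mn as the divalent metal ion. IC50 taken under each metal.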

The target in series [3] is RNA-directed RNA polymerase (Hepacivirus hominis, UniProt O39930, DELTAC55/R158K). The series is described as follows: Inhibitory activity against HCV 1b BK NS5B deltaC55-R158K mutant RNA polymerase. Details: species or system Hepatitis C virus subtype 1b. In short, it runs like this:
(§2)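 HCV 1b-BK NS5B∆C55 (residues 1-536) carrying R158M or R158K, expressed in E. coli BL21(DE3) and purified. Polymerase run on a homopolymeric template RNA with UTP as substrate; IC50 and UTP Km measured in duplicate.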

A short description of series [4]: Dissociation constant, pKa of the compound. It is filed as physicochemical.
Series [5] concerns the target RNA-directed RNA polymerase (Hepacivirus hominis, UniProt O39930, DELTAC55/R158M). As to the kind of experiment: Inhibitory activity against HCV 1b BK NS5B deltaC55-R158M mutant RNA polymerase. The arrangement: species or system Hepatitis C virus subtype 1b. In outline: as §2
The nature of series [6]: Lipophilicity as measured by LogD at pH 7.4. Type of series: physicochemical. The conditions noted are these: buffer.
In series [7] the target is T1, RNA-directed RNA polymerase. As to the kind of experiment: Inhibitory activity against HCV 1b BK NS5B deltaC55 RNA polymerase involving magnesium chelation. Details: species or system Hepatitis C virus subtype 1b. In outline: as §1
For series [8] the target is unchanged. The series is described as follows: Inhibitory activity against HCV 2a BK NS5B deltaC21 RNA polymerase. Details: species or system Hepatitis C virus subtype 2a.
For series [9] the target is unchanged. The series is described as follows: Inhibitory activity against HCV 3a BK NS5B deltaC21 RNA polymerase.
The target is the same in series [10]. The series is described as follows: Inhibitory activity against HCV 1b BK NS5B RNA polymerase. Details: species or system Hepatitis C virus subtype 1b. In outline: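 Purified HCV 1b-BK NS5B∆C55 (residues 1-536), expressed in E. coli BL21(DE3), assayed with a homopolymeric template RNA at pH 7.4 with Mg as metal ion; IC50 taken as the average of at least three independent determinations.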

Series [11] has the same target. The series is described as follows: Inhibitory activity against HCV 1b BK NS5B deltaC21 RNA polymerase. Details: species or system Hepatitis C virus subtype 1b. In outline: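 HCV 1b-BK NS5B∆C21 (residues 1-570), expressed in E. coli BL21(DE3) and purified; polymerase activity measured on a homopolymeric template RNA; IC50 read-out.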
The species named for a further series is Homo sapiens. The series is described as follows: Percent of unbound ligand in human plasma. Type of series: ADME, organism-based.

In [1], `O=C(NCCc1ccccc1)Nc1ccsc1-c1nc(O)c(O)c(C(=O)O)n1` had an IC50 of 620 nM. The same compound registered a concentration giving a half-maximal response (EC50) on Hepatitis C virus greater than 50000 nM.
`O=C(O)c1nc(-c2cc([N+](=O)[O-])cs2)nc(O)c1O`: it took 9400 nM to reach half-maximal inhibition in [1] (IC50). In other words, the single-digit micromolar range.
In turn, `Nc1ccsc1-c1nc(C(=O)O)c(O)c(=O)[nH]1` returned an IC50 in series [1] of 1900 nM.
For the compound `O=C(Nc1ccccc1)Nc1ccsc1-c1nc(O)c(O)c(C(=O)O)n1`, in series [1], the midpoint of inhibition, the IC50, lay at 580 nM. The compound also had an EC50 at Hepatitis C virus greater than 50000 nM.
Take `O=C(O)c1nc(-c2cccs2)nc(O)c1O`: the IC50 is 240 nM in series [2], 92000 nM in series [3] and 9300 nM in series [5]. The compound also yielded a pKa in [4] of 7.7. The compound further displayed a logD in series [6] of -1.95.
In turn, `CCCCc1nc(C(=O)O)c(O)c(=O)[nH]1` had a 50% inhibitory concentration (IC50) in series [1] greater than 50000 nM.
In series [1], `O=C(Nc1ccsc1-c1nc(O)c(O)c(C(=O)O)n1)OCc1c(Cl)cccc1Cl` came in with an IC50 of 190 nM. This compound came in with a concentration giving a half-maximal response (EC50) on Hepatitis C virus of 18600 nM.
In series [1], `O=C(NCc1ccccc1)Nc1ccsc1-c1nc(O)c(O)c(C(=O)O)n1` had an IC50 of 230 nM.
`O=C(Cc1ccccc1Cl)Nc1ccsc1-c1nc(O)c(O)c(C(=O)O)n1` displayed an IC50 in series [1] of 210 nM. For the same compound, it took 53300 nM to reach a half-maximal effect on Hepatitis C virus (EC50).
For `O=C(Nc1ccsc1-c1nc(C(=O)O)c(O)c(=O)[nH]1)OCc1cccc2ccccc12` the same measures were 140 nM and 13600 nM.
For `O=C(Cc1ccccc1)Nc1ccsc1-c1nc(O)c(O)c(C(=O)O)n1`, in [1], the IC50 came to 380 nM.
With `O=C(O)c1nc(C2CCCCC2)nc(O)c1O`, the concentration for half-maximal inhibition (IC50) in series [7] was greater than 50000 nM; in series [2] it was greater than 25000 nM; in [1] it was greater than 50000 nM. In series [4], the pKa came out at 8.7.
For the compound `O=C(Nc1ccsc1-c1nc(O)c(O)c(C(=O)O)n1)OCc1ccccc1Cl`, the IC50 in [3] stood at 900 nM; in series [1], 140 nM; in series [5] it was 340 nM. The compound further had an EC50 on Hepatitis C virus of 31500 nM.
In [1], `O=C(Nc1ccsc1-c1nc(O)c(O)c(C(=O)O)n1)OCc1ccccc1` gave an IC50 of 290 nM.
Regarding `O=C(Nc1ccsc1-c1nc(C(=O)O)c(O)c(=O)[nH]1)OCCc1ccccc1`, it took 460 nM to reach half-maximal inhibition in series [1] (IC50). Also, the EC50 on Hepatitis C virus is greater than 50000 nM. Also, in series [6], the pH-dependent lipophilicity (logD) is -0.43.
In the case of `O=C(O)c1nc(-c2cc3ccccc3s2)nc(O)c1O`, in series [1], the IC50 came to 11600 nM. That is a double-digit micromolar value.
As for `O=C(O)c1nc(-c2nccs2)nc(O)c1O`, the concentration for half-maximal inhibition (IC50) amounted to 760 nM in series [7]; 210 nM in series [2]; 16000 nM in series [3]; 760 nM in series [1]; 2770 nM in [5]. In series [4], the pKa was determined as 6.9. Moreover, the logD in [6] was -2.12.
Consider `O=C(O)c1nc(-c2sccc2NS(=O)(=O)c2ccc3ccccc3c2)[nH]c(=O)c1O`, for which the half-inhibitory concentration (IC50) in series [1] came out at 1420 nM.
Regarding `O=C(O)c1nc(-c2sccc2[N+](=O)[O-])nc(O)c1O`, the half-inhibitory concentration (IC50) in [7] is 680 nM; in series [2], 65 nM; in series [1], 680 nM. In addition, the pKa in [4] amounted to 6.9.
Consider `O=C(O)c1nc(Cc2ccccc2)nc(O)c1O`, for which, in series [1], the IC50 is greater than 50000 nM.
For the compound `O=C(Cc1c(-c2ccccc2)[nH]c2ccccc12)Nc1ccsc1-c1nc(C(=O)O)c(O)c(=O)[nH]1`, half-maximal inhibition in [1] (IC50) required 280 nM. The same compound registered a 50% effective concentration (EC50) at Hepatitis C virus greater than 50000 nM.
Turning to `O=C(O)c1nc(-c2sccc2[N+](=O)[O-])n(Cc2ccccc2)c(=O)c1O`, the half-inhibitory concentration (IC50) in series [1] was 79300 nM.
`O=C(Nc1ccsc1-c1nc(C(=O)O)c(O)c(=O)[nH]1)c1ccccc1` had a concentration for half-maximal inhibition (IC50) in series [1] of 800 nM. Besides, the EC50 on Hepatitis C virus was greater than 50000 nM.
On the same counts, the results for `O=C(Cc1csc2ccccc12)Nc1ccsc1-c1nc(C(=O)O)c(O)c(=O)[nH]1` are 230 nM and greater than 50000 nM.
As to `O=C(NCc1ccccc1Cl)Nc1ccsc1-c1nc(O)c(O)c(C(=O)O)n1`, the IC50 turned out to be 150 nM in [7]; 36 nM in series [2]; 44 nM in series [8]; 150 nM in series [1]; 48 nM in series [9]; 130 nM in series [10]. This compound had a 50% inhibitory concentration (IC50) in series [11] of 45 nM. For the same compound, the pKa in series [4] amounted to 6.6. The compound further had an EC50 at Hepatitis C virus of 9300 nM. In series [6], this compound showed a pH-dependent lipophilicity (logD) of 0.37.
Compound `O=C(Nc1csc(-c2nc(C(=O)O)c(O)c(=O)[nH]2)c1)c1cccs1` had an IC50 in [1] of 13800 nM.
Regarding `Cn1c(-c2sccc2[N+](=O)[O-])nc(C(=O)O)c(O)c1=O`, in [1], the IC50 amounted to 8700 nM.
The same measure, in the same setting: then `C=CCn1c(-c2sccc2[N+](=O)[O-])nc(C(=O)O)c(O)c1=O`, with 69300 nM.
`O=C(Cc1c[nH]c2ccccc12)Nc1ccsc1-c1nc(O)c(O)c(C(=O)O)n1` gave an IC50 in [1] of 200 nM. Further, on Hepatitis C virus, the concentration giving a half-maximal response (EC50) was greater than 50000 nM.
With `O=C(O)c1nc(-c2ccco2)nc(O)c1O`, the IC50 came out at 2900 nM in series [7], 240 nM in series [2] and 2900 nM in series [1]. This compound also yielded a pKa in series [4] of 7.4.
Consider `O=C(O)c1nc(-c2cnccn2)nc(O)c1O`, for which, in series [1], it took 5300 nM to reach half-maximal inhibition (IC50).
`O=C(CCc1ccccc1)Nc1ccsc1-c1nc(O)c(O)c(C(=O)O)n1` gave an IC50 in series [1] of 580 nM. On Hepatitis C virus, this compound gave an EC50 greater than 50000 nM.
`O=C(NCc1csc2ccccc12)Nc1ccsc1-c1nc(O)c(O)c(C(=O)O)n1`: 220 nM corresponded to half-maximal inhibition in [1] (IC50). A half-maximal response at Hepatitis C virus (EC50) required 30000 nM.
For `Cn1c(-c2cccs2)nc(C(=O)O)c(O)c1=O`, the IC50 turned out to be 460 nM in [2] and 4200 nM in series [1]. The pKa in [4] is 9.1.
On to `O=C(O)c1nc(-c2ccc([N+](=O)[O-])s2)[nH]c(=O)c1O`, for which, in series [1], the midpoint of inhibition, the IC50, lay at 16000 nM. This counts as double-digit micromolar.
With `O=C(O)c1nc(-c2ccccc2)nc(O)c1O`, the pKa in series [4] was found to be 8.6.
`Cc1ccsc1-c1nc(O)c(O)c(C(=O)O)n1`: the concentration for half-maximal inhibition (IC50) in series [1] came out at 5600 nM.
On the same count and under the same terms, then `Cc1ccc(-c2nc(O)c(O)c(C(=O)O)n2)s1`, with 48600 nM.
Take `Cc1cccc(Cl)c1CNC(=O)Nc1ccsc1-c1nc(O)c(O)c(C(=O)O)n1`: the Fu in the series filed under Homo sapiens came out at 0.2%. In series [1], this compound registered a half-maximal inhibitory concentration (IC50) of 90 nM. At Hepatitis C virus, the EC50 came out at 13600 nM. This compound had a logD in series [6] of 0.6.
For the compound `CS(=O)(=O)c1nc(C(=O)O)c(O)c(=O)[nH]1`, in [1], the 50% inhibitory concentration (IC50) was determined as 2400 nM.
